UPR CHOP act – activators of apoptotic arm of unfolded protein response (CHOP). CHO-CHOP luciferase reporter, UPR activation, luminescence; percent of tunicamycin response over DMSO baseline. activation, % at 10 µM. actives 0.34% (n = 330,000);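 active = at 10 µM dose, activation of 40% or more, normalized to positive control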
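Assay system: CHO cells with stable CHOP pathway luciferase reporter; Buffer or medium: F12 plus 10% serum; Times: 16-18 h cell attachment, then 6 h compound exposure, 37 °C; Signal: luciferase luminescence; Read-out basis: percent activation relative to tunicamycin control; Control set: tunicamycin high control, DMSO low control.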
CHOP inh – inhibitors of CHOP induction in ER stress response; CHO-K1 CHOP-promoter luciferase, tunicamycin-induced, 15-18 h; inhibition, % at 10 µM; actives 3.8% (n = 220,000);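 active = compounds that reduced the stress-induced luciferase reporter signal by more than about 70% of percent inhibition, limit read from the data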
XBP1 UPR activ – adaptive UPR (XBP1) activation; CHO-XBP1 luciferase reporter, IRE1-XBP1 UPR activation, luminescence; percent of tunicamycin response, DMSO as zero; activation, % at 20 µM; actives 0.33% (n = 330,000);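 active = versus positive control, 20 µM dose yields 30% or more activation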
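assay system = CHO-XBP1 luciferase reporter cells | amount = 1000 cells/well | buffer or medium = F12 plus 10% FBS | compound dosing = single point, 20 µM final compound, 1% DMSO | incubation = 16-18 h cell attachment at 37 °C, then 6 h compound exposure | detection = Steady-Glo luminescence read | controls = tunicamycin 10 µg/mL and vehicle-only wells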
FXN GAA850 act – increases GAA850 frataxin promoter reporter activity; HEK293 lucGAA850 FXN promoter luciferase reporter, 24 h; percent of 10 µM SAHA response; AID 540364; actives 0.56% (n = 360,000); activation, % at 6 µM;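 active = activation above the average of all compounds screened plus 3 SD, cutoff fixed separately per campaign, cut at about 7.5% in these data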
Hits are given with their value; 0 = inactive; - = no result given. Shown is part of a subset that was picked to be rich in hits.

SMILES | UPR CHOP act | CHOP inh | XBP1 UPR activ | FXN GAA850 act
CCC1(C)Cc2ccccc2-c2nc3n(c(=O)c21)CCCCC3 (centres undefined) | 0 | 81 | 0 | 0
COc1ccc(OC)c(C=NN=Cc2cc(OC)ccc2OC)c1 | - | - | - | 0
Cc1ccc(CNC(=O)CO/N=C/c2ccc(C(C)(C)C)cc2)cc1 | 0 | 94.7 | 0 | 0
CCOc1ccc(-c2nnn(CC(=O)NCc3ccco3)n2)cc1 | 0 | 0 | 0 | 0
CC(C)(C)c1ccc(C(=O)CSc2nc3ccccc3c(=O)[nH]2)cc1 | 0 | 74.5 | 0 | 0
NC(=O)CC(NC(=O)Cc1ccc(Br)cc1)c1ccc(NC2CCCC2)c([N+](=O)[O-])c1 (centres undefined) | 0 | 84 | 0 | 0
COc1ccc(-c2[nH]n(-c3ccc([N+](=O)[O-])cc3)c(=O)c2C=NCc2ccncc2)cc1 | 0 | 85 | 0 | 0
Nc1ccc(S(=O)(=O)N2CCc3ccccc32)cc1 | 0 | - | 0 | 0
CCCCCc1cc(O)c2c(C)cc(=O)oc2c1 | 0 | 72.3 | 0 | 0
C=CCN(CC=C)CCOc1cccc(Oc2ccccc2)c1 | 0 | 87 | 0 | 0
CCN(CC)S(=O)(=O)c1ccc(Oc2ccc(S(=O)(=O)N(CC)CC)cc2)cc1 | 0 | 72 | 0 | 0
CC1OC(O[C@H]2CC[C@]3(C)C4C=C[C@]56OC[C@@]7(CC[C@@H](C)[C@H](C)C75)[C@H](O)C[C@@]6(C)[C@]4(C)CC[C@H]3C2(C)C)C(OC2OC(CO)C(O)C(O)C2OC2OCC(O)C(O)C2O)C(O)C1O (some centres undefined) | - | 100 | - | -
O=C(Cn1ncc(Cl)c(Cl)c1=O)c1ccc(Cl)cc1 | - | 102 | - | 0
CCOC(=O)c1c(C(F)(F)F)cc(-c2ccc(F)cc2)nc1C | 0 | 0 | 0 | 0
CCOC1(OCC)OC(c2ccccc2)=C(C#N)C(C=Cc2ccccc2)C1(OCC)OCC (centres undefined) | - | - | - | 0
O=C(NN=C1c2ccccc2-c2ccccc21)c1cccc(Br)c1 | 0 | 77 | 0 | 0
O=C(Nc1nc(-c2cccc3ccccc23)cs1)c1ccc2c(c1)S(=O)(=O)c1ccccc1C2=O | 0 | 85 | 0 | 0
COc1ccc(NC(=O)Cn2nnc(-c3ccccc3NC(=O)c3ccco3)n2)cc1 | 0 | 82 | 0 | 0
Cc1ccc2cc(C(c3nnnn3C(C)(C)C)N3CCCCCC3)c(=O)[nH]c2c1 (centres undefined) | 0 | 0 | 0 | 0
Cc1cccc(C)c1NC(=O)COC(=O)c1ccc(N2CCCC2)c([N+](=O)[O-])c1 | 0 | 80 | 0 | 0
C[C@@H]1CN([C@@H](C)CO)C(=O)c2cc(NS(=O)(=O)c3ccc(F)cc3)ccc2O[C@@H](C)CCCCO[C@H]1CN(C)C(=O)NC1CCCCC1 | - | - | - | 0
Nc1ncnc2c1ccn2[C@H]1CN(Cc2ccc3c(c2)OCO3)C[C@@H](COC(=O)c2ccccc2)O1 | - | - | - | 0
Cc1ccc(C(=O)NC(=S)c2c(C)cc3ccccn23)cc1 | - | - | - | 0
Cc1[nH]nc2c1C1(CCN(C(=O)OCc3ccccc3)CC1)C(C#N)=C(N)O2 | 0 | 73 | 0 | 0
O=C(Nc1ccc(NC(=O)c2ccccc2O)cc1)Nc1ccc(F)cc1F | 0 | 71.3 | 0 | 0
SMILES | UPR CHOP act | CHOP inh | XBP1 UPR activ | FXN GAA850 act
N#CC(=C1NC(=O)c2ccccc21)c1nc2ccccc2n1CCO | - | - | - | 0
Cc1ccc(NS(=O)(=O)c2ccc(C3CCCCC3)cc2)cc1 | 0 | 95.2 | 0 | 0
Cc1ccc(C(=O)CSc2nnc(-c3ccc4[nH]c(C)c(C)c4c3)o2)cc1C | 0 | 74 | 0 | 0
N#C/C(=C/c1ccc(CNC(=O)C(=O)Nc2cc(Cl)cc(Cl)c2)o1)C(=O)NCc1cccnc1 | 0 | 82.0 | 0 | 0
CCCCCC1CCC(c2n[nH]c(=S)n2C)CC1 (centres undefined) | 0 | 95 | 0 | 0
Cc1cc(OCC(=O)OC(C)C(=O)NC2CC2)c(C(C)C)cc1Cl (centres undefined) | - | - | - | 0
c1ccc(-c2cc(-c3ccncc3)nc3ccc4ccccc4c23)cc1 | 0 | 88.8 | 0 | 0
CC(=O)c1ccc(N2Cc3ccccc3C2=NC(=O)c2cccs2)cc1 | 0 | 0 | 0 | 0
Cc1cccc(-n2cnc3sc(C)c(C)c3c2=O)c1 | 0 | 0 | 0 | 0
CCc1cc2c3c(c(=O)oc2cc1OC(C)C(=O)O)CCCC3 (centres undefined) | 0 | - | 0 | 0
Cn1c(=O)c2c(SCC(=O)Nc3ccccc3F)nc(C3CC3)nc2n(C)c1=O | 0 | - | 0 | 0
Cc1ccc(C(C)C)c(OCC(=O)OCc2c(C)noc2C)c1 | 0 | 83 | 0 | 0
COc1ccc(C2N(c3ccc(C)cc3)CCN2c2ccc(C)cc2)cc1O | 0 | 95.5 | 0 | 0
CCOC(=O)c1[nH]c2cc3c(cc2c1NC(=O)CN1CC(C)CC(C)C1)OCO3 (centres undefined) | 0 | 79 | 0 | 0
O=C(c1nn2c(C(F)(F)F)cc(-c3ccco3)nc2c1Br)N1CCCc2ccccc21 | 0 | 0 | 0 | 0
COc1cc2c(cc1NC(=S)NC(=O)c1c(OC)cccc1OC)oc1ccccc12 | 0 | 0 | 0 | 0
CCCCCN(C(=O)CCC(=O)OC(C)C(=O)Nc1ccccc1C)c1c(N)n(CCCC)c(=O)[nH]c1=O (centres undefined) | - | - | - | 0
CC1C(=O)N(Cc2cn(Cc3ccco3)nn2)CCS(=O)(=O)N1Cc1ccc(-c2cccc(N(C)C)c2)cc1 (centres undefined) | - | - | - | 0
CCOc1ccc(-c2cc(CCCC(=O)NCc3ccco3)no2)cc1 | 0 | 84 | 0 | 0
Cc1ccc(-c2nnc3ccc(SCC(=O)N4CCCc5ccccc54)nn23)cc1 | 0 | 0 | 0 | 0
O=C(/C=C/c1ccc([N+](=O)[O-])cc1)NCc1ccccn1 | 0 | 0 | 0 | 0
c1ccc(CSc2ncccn2)cc1 | 0 | 0 | 0 | 0
Cc1ccc(S(=O)(=O)Nc2cc(=O)[nH]c(SCc3ccc(Cl)cc3)n2)cc1 | - | 85.5 | - | 0
COc1ccc(/C=N/Nc2ncnc3c2[nH]c2ccc(C)cc23)c(OC)c1OC | 0 | 0 | 0 | 0
CCOC(=O)c1nc2sc(C)c(C)c2c(=O)[nH]1 | 0 | 0 | 0 | 0
SMILES | UPR CHOP act | CHOP inh | XBP1 UPR activ | FXN GAA850 act
CCn1c(CSc2nc3ccccc3s2)nnc1SCC(=O)c1ccc(Cl)cc1 | 0 | 0 | 0 | 0
c1ccc(Nc2cccc(Nc3ccccc3)c2)cc1 | 0 | 74 | 0 | 0
COc1ccccc1CNc1nc(NCC2CC2)nc2ccsc12 | - | - | - | 0
O=C(Nc1ccc(N=Nc2ccccc2)cc1)c1ccc(Cl)cc1Cl | 0 | 77 | 0 | 0
COc1ccccc1N(C(=O)CCl)c1cn(C(C)=O)c2ccccc12 | 0 | 0 | 0 | 0
C[C@H](CO)N1C[C@H](C)[C@H](CN(C)Cc2ccncc2)Oc2cc(-c3ccccc3F)ccc2S1(=O)=O | - | - | - | 0
CN(C)CCCOc1cccc(Oc2ccccc2)c1 | 0 | 0 | 0 | 0
O=C(Nc1ccc(F)c(Cl)c1)C1Cc2c(-c3cccc(F)c3)ccnc2O1 (centres undefined) | - | - | - | 0
O=C(Nc1ccccc1)C(Cl)C(=O)c1ccccc1 (centres undefined) | 0 | - | 0 | 0
Cc1ccc(S(=O)(=O)N(CC(=O)N/N=C/c2ccco2)c2cc(Cl)cc(Cl)c2)cc1 | 0 | 75 | 0 | 0

Screens: PubChem BioAssay, several laboratories
